Key:
[1] = biological target: T1, Prostaglandin G/H synthase 1 (Homo sapiens, UniProt P23219); assay: In vitro average percent inhibition of human prostaglandin G/H synthase 1 (COX-1) at a concentration of 100 uM
Procedure, shortened: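 Supplied recombinant human COX-1 (5 units) preincubated 2 min at 25 °C in 0.1 M Tris-HCl pH 8.0 with 5 mM EDTA, 2 mM phenol and heme; compound or DMSO added, 20 min at 25 °C; started with 10 mM arachidonic acid stock, 2 min at 37 °C; stopped with HCl, SnCl2 reduction; prostaglandins by EIA; percent inhibition versus solvent control.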

[2] = biological target: T2, Prostaglandin G/H synthase 2 (Homo sapiens) (UniProt P35354); conditions: at 1 µM
T2 sequence (whole entry): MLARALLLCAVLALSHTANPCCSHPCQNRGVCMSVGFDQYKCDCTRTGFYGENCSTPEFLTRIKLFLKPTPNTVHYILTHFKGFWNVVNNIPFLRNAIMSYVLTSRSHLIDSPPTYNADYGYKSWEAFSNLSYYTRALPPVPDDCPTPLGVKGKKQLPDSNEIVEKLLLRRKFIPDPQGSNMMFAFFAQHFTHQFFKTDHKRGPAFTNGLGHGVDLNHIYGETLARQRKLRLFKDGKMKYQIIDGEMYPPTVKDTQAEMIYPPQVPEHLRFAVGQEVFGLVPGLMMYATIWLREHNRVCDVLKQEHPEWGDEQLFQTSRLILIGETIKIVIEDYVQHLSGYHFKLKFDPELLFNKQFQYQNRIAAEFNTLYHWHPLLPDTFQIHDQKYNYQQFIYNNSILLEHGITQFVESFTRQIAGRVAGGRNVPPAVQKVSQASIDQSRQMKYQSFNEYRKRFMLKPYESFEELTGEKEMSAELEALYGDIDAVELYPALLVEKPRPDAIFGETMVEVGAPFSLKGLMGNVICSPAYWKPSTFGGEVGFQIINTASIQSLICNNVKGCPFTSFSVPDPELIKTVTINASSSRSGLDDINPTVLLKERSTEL

[3] = biological target: T2, Prostaglandin G/H synthase 2 (Homo sapiens); conditions: at 10 µM
[4] = biological target: T1, Prostaglandin G/H synthase 1; conditions: at 100 µM

T1 sequence (P23219 whole entry): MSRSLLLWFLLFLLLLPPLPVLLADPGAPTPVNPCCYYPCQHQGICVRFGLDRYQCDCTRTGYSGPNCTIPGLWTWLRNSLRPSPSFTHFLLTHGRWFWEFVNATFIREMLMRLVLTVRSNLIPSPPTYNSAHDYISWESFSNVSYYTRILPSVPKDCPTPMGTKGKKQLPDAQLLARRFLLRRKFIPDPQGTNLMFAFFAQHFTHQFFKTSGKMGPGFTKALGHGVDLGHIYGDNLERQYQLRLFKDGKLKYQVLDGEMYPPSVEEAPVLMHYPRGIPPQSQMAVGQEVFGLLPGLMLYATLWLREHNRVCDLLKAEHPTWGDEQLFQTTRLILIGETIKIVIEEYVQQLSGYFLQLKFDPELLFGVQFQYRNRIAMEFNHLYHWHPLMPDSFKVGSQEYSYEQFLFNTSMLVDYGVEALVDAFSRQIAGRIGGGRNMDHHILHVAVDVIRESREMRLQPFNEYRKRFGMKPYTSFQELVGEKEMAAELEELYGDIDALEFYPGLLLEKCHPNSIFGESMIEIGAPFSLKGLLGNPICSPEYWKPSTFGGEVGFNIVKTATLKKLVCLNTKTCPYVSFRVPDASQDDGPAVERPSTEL

| Structure (SMILES) | inhibition [1] [%] | inhibition [2] [%] | inhibition [3] [%] | inhibition [4] [%] |
| --- | --- | --- | --- | --- |
| CS(=O)(=O)c1ccc(-c2cc3c(cc2C(=O)N2CCCCC2)OCO3)cc1 | – | 20 | 40 | 15 |
| CS(=O)(=O)c1ccc(-c2cc3c(cc2CN2CCCCC2)OCO3)cc1 | – | 0 | 30 | 0 |
| CS(=O)(=O)c1ccc(-c2cc3c(cc2CN2CCCCC2CO)OCO3)cc1 (centres undefined) | – | 25 | 30 | 0 |
| CS(=O)(=O)c1ccc(-c2cc3c(cc2C(=O)C2CCCCC2)OCO3)cc1 | 55 | – | – | – |
| CS(=O)(=O)c1ccc(-c2cc3c(cc2CC2CCCCC2)OCO3)cc1 | 50 | 100 | 100 | 0 |
| CN1CCN(C(=O)c2cc3c(cc2-c2ccc(S(C)(=O)=O)cc2)OCO3)CC1 | – | 20 | 15 | 15 |
| CS(=O)(=O)c1ccc(-c2cc3c(cc2Cc2ccccc2F)OCO3)cc1 | 75 | – | – | – |
| O=S(=O)(CF)c1ccc(-c2cc3c(cc2Cc2ccccc2)OCO3)cc1 | – | 25 | 50 | 50 |
| CS(=O)(=O)c1ccc(-c2cc3c(cc2C(O)c2ccccc2)OCO3)cc1 (centres undefined) | – | 0 | 0 | 0 |
| CS(=O)(=O)c1ccc(-c2cc3c(cc2CN2CCC(O)CC2)OCO3)cc1 | – | 10 | 25 | 0 |
| CCOC(=O)C1CCN(Cc2cc3c(cc2-c2ccc(S(C)(=O)=O)cc2)OCO3)CC1 | – | 20 | 20 | 0 |
| CS(=O)(=O)c1ccc(-c2cc3c(cc2CN2CCCCC2=O)OCO3)cc1 | 50 | 20 | 90 | 70 |
| CS(=O)(=O)c1ccc(-c2cc3c(cc2C(=O)N2CCOCC2)OCO3)cc1 | – | 35 | 10 | 10 |
| CCOC(=O)C1CCCN(Cc2cc3c(cc2-c2ccc(S(C)(=O)=O)cc2)OCO3)C1 (centres undefined) | – | 40 | 40 | 10 |
| CS(=O)(=O)c1ccc(-c2cc3c(cc2CN2CCCC(CO)C2)OCO3)cc1 (centres undefined) | – | 20 | 30 | 0 |

More lines, now with the values ahead:

| inhibition [1] [%] | inhibition [2] [%] | inhibition [3] [%] | inhibition [4] [%] | Structure (SMILES) |
| --- | --- | --- | --- | --- |
| 50 | – | – | – | CS(=O)(=O)c1ccc(-c2cc3c(cc2C(=O)c2cc(F)cc(F)c2)OCO3)cc1 |
| 70 | – | – | – | CS(=O)(=O)c1ccc(-c2cc3c(cc2C(=O)c2ccccc2F)OCO3)cc1 |
| 25 | – | – | – | CS(=O)(=O)c1ccc(-c2cc3c(cc2Cc2cccc(F)c2)OCO3)cc1 |
| 60 | – | – | – | Cc1ccc(C(=O)c2cc3c(cc2-c2ccc(S(C)(=O)=O)cc2)OCO3)cc1 |
| 35 | – | – | – | COc1cccc(Cc2cc3c(cc2-c2ccc(S(C)(=O)=O)cc2)OCO3)c1 |
| 10 | – | – | – | Cc1cccc(Cc2cc3c(cc2-c2ccc(S(C)(=O)=O)cc2)OCO3)c1 |
| 95 | – | – | – | COc1cccc(C(=O)c2cc3c(cc2-c2ccc(S(C)(=O)=O)cc2)OCO3)c1 |
| – | 0 | 20 | 20 | CS(=O)(=O)c1ccc(-c2cc3c(cc2C(=O)c2cccnc2)OCO3)cc1 |
| 90 | – | – | – | CS(=O)(=O)c1ccc(-c2cc3c(cc2C(=O)c2cccc(Cl)c2)OCO3)cc1 |
| 65 | – | – | – | CS(=O)(=O)c1ccc(-c2cc3c(cc2Cc2cccc(Cl)c2)OCO3)cc1 |
| 40 | – | – | – | Cc1ccc(F)c(Cc2cc3c(cc2-c2ccc(S(C)(=O)=O)cc2)OCO3)c1 |
| – | 0 | 20 | 0 | CS(=O)(=O)c1ccc(-c2cc3c(cc2C(=O)N2CCCC2)OCO3)cc1 |
| 95 | – | – | – | CS(=O)(=O)c1ccc(-c2cc3c(cc2C(=O)c2ccc(F)cc2)OCO3)cc1 |
| – | 0 | 10 | 0 | Cc1cccnc1C(=O)c1cc2c(cc1-c1ccc(S(C)(=O)=O)cc1)OCO2 |
| 90 | – | – | – | Cc1ccc(F)c(C(=O)c2cc3c(cc2-c2ccc(S(C)(=O)=O)cc2)OCO3)c1 |
